Assay results as given in ChEMBL document CHEMBL5247578, “Effective synthesis of benzimidazoles-imidazo[1,2-a]pyrazine conjugates: A comparative study of mono-and bis-benzimidazoles for antitumor activity” (Eur J Med Chem, 2019).
One block for each compound: values may come before it.

Key:
[1] = n-Octanol/phosphate buffer partition coefficient, logP of the compound at pH 7.4 incubated for 85 mins by shake-flask method; type: physicochemical
Summary of the method: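 Octanol–water partition by shake-flask: n-octanol with 0.15 M phosphate buffer pH 7.4 at 10:1 volumes. Buffer-phase absorbance read before mixing, then shaken 50 min and centrifuged at 2500 rpm for 35 min. Buffer absorbance read again; P = (Ai−Af)/Af × Vw/Vo.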

[2] = system: SN12C; assay: Antiproliferative activity against human SN12C cells assessed as cell growth inhibition at 10 uM incubated for 48 hrs by sulforhodamine B assay relative to control; type: functional
Summary of the method: (§1)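 NCI-60 single-dose screen at 10^-5 M. Cells grown in RPMI 1640 with 5% FBS and 2 mM L-glutamine, plated at 5,000–40,000 cells/well, and preincubated 24 h. Drug (DMSO stock) added and incubated 48 h at 37 °C, 5% CO2. Adherent cells fixed with cold TCA, stained with 0.4% SRB in 1% acetic acid, dye solubilized in 10 mM trizma base, A515 read. Percent growth taken against time-zero and untreated control.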

[3] = system: NCI-H522; assay: Antiproliferative activity against human NCI-H522 cells assessed as cell growth inhibition at 10 uM incubated for 48 hrs by sulforhodamine B assay relative to control; type: functional; summary of the method: as §1
[4] = system: MOLT-4; assay: Antiproliferative activity against human MOLT-4 cells assessed as cell growth inhibition at 10 uM incubated for 48 hrs by sulforhodamine B assay relative to control; type: functional; summary of the method: as §1
[5] = system: U-251; assay: Antiproliferative activity against human U-251 cells assessed as cell growth inhibition at 10 uM incubated for 48 hrs by sulforhodamine B assay relative to control; type: functional; summary of the method: as §1
[6] = system: HOP-92; assay: Antiproliferative activity against human HOP-92 cells assessed as cell growth inhibition at 10 uM incubated for 48 hrs by sulforhodamine B assay relative to control; type: functional
Summary of the method: (§2)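 NCI-60 one-dose prescreen at 10^-5 M. Cells grown in RPMI 1640 with 5% FBS and 2 mM glutamine, preincubated 24 h, then exposed 48 h at 37 °C. Adherent lines TCA-fixed, SRB-stained, A515 read. Growth percent relative to time-zero and control; negative values mean cell kill.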

[7] = system: CCRF-CEM; assay: Antiproliferative activity against human CCRF-CEM cells assessed as cell growth inhibition at 10 uM incubated for 48 hrs by sulforhodamine B assay relative to control; type: functional
Summary of the method: (§3)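 Single-dose NCI-60 prescreen at 10^-5 M. Cells in RPMI 1640 with 5% FBS and 2 mM L-glutamine, seeded 5,000–40,000 cells/well with 24 h preincubation, then drug exposure for 48 h at 37 °C under 5% CO2. Growth read by SRB staining of TCA-fixed cells at 515 nm against time-zero and untreated controls. Negative growth values denote cell kill.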

[8] = system: SF-268; assay: Antiproliferative activity against human SF-268 cells assessed as cell growth inhibition at 10 uM incubated for 48 hrs by sulforhodamine B assay relative to control; type: functional; summary of the method: as §1
[9] = system: NCI-H460; assay: Antiproliferative activity against human NCI-H460 cells assessed as cell growth inhibition at 10 uM incubated for 48 hrs by sulforhodamine B assay relative to control; type: functional; summary of the method: as §1
[10] = system: SK-MEL-5; assay: Antiproliferative activity against human SK-MEL-5 cells assessed as cell growth inhibition at 10 uM incubated for 48 hrs by sulforhodamine B assay relative to control; type: functional; summary of the method: as §1
[11] = system: SR; assay: Antiproliferative activity against human SR cells assessed as cell growth inhibition at 10 uM incubated for 48 hrs by sulforhodamine B assay relative to control; type: functional; summary of the method: as §1
[12] = system: HCT-116; assay: Antiproliferative activity against human HCT-116 cells assessed as cell growth inhibition at 10 uM incubated for 48 hrs by sulforhodamine B assay relative to control; type: functional; summary of the method: as §2
[13] = system: SNB-75; assay: Antiproliferative activity against human SNB-75 cells assessed as cell growth inhibition at 10 uM incubated for 48 hrs by sulforhodamine B assay relative to control; type: functional; summary of the method: as §1
[14] = system: UO-31; assay: Antiproliferative activity against human UO-31 cells assessed as cell growth inhibition at 10 uM incubated for 48 hrs by sulforhodamine B assay relative to control; type: functional; summary of the method: as §1
[15] = system: EKVX; assay: Antiproliferative activity against human EKVX cells assessed as cell growth inhibition at 10 uM incubated for 48 hrs by sulforhodamine B assay relative to control; type: functional; summary of the method: as §2
[16] = system: MDA-MB-231; assay: Antiproliferative activity against human MDA-MB-231 cells assessed as cell growth inhibition at 10 uM incubated for 48 hrs by sulforhodamine B assay relative to control; type: functional; summary of the method: as §1
[17] = system: UACC-62; assay: Antiproliferative activity against human UACC-62 cells assessed as cell growth inhibition at 10 uM incubated for 48 hrs by sulforhodamine B assay relative to control; type: functional; summary of the method: as §1
[18] = system: OVCAR-8; assay: Antiproliferative activity against human OVCAR-8 cells assessed as cell growth inhibition at 10 uM incubated for 48 hrs by sulforhodamine B assay relative to control; type: functional; summary of the method: as §1
[19] = system: T47D; assay: Antiproliferative activity against human T47D cells assessed as cell growth inhibition at 10 uM incubated for 48 hrs by sulforhodamine B assay relative to control; type: functional; summary of the method: as §1
[20] = system: HCT-15; assay: Antiproliferative activity against human HCT-15 cells assessed as cell growth inhibition at 10 uM incubated for 48 hrs by sulforhodamine B assay relative to control; type: functional; summary of the method: as §2
[21] = system: MCF7; assay: Antiproliferative activity against human MCF7 cells assessed as cell growth inhibition at 10 uM incubated for 48 hrs by sulforhodamine B assay relative to control; type: functional; summary of the method: as §1
[22] = system: HL-60; assay: Antiproliferative activity against human HL-60 cells assessed as cell growth inhibition at 10 uM incubated for 48 hrs by sulforhodamine B assay relative to control; type: functional; summary of the method: as §2
[23] = system: KM12; assay: Antiproliferative activity against human KM12 cells assessed as cell growth inhibition at 10 uM incubated for 48 hrs by sulforhodamine B assay relative to control; type: functional; summary of the method: as §1
[24] = system: LOX IMVI; assay: Antiproliferative activity against human LOX IMVI cells assessed as cell growth inhibition at 10 uM incubated for 48 hrs by sulforhodamine B assay relative to control; type: functional; summary of the method: as §1
[25] = system: K562; assay: Antiproliferative activity against human K562 cells assessed as cell growth inhibition at 10 uM incubated for 48 hrs by sulforhodamine B assay relative to control; type: functional; summary of the method: as §1
[26] = system: SNB-19; assay: Antiproliferative activity against human SNB-19 cells assessed as cell growth inhibition at 10 uM incubated for 48 hrs by sulforhodamine B assay relative to control; type: functional; summary of the method: as §1
[27] = system: A549; assay: Antiproliferative activity against human A549 cells assessed as cell growth inhibition at 10 uM incubated for 48 hrs by sulforhodamine B assay relative to control; type: functional; summary of the method: as §3
[28] = system: HT-29; assay: Antiproliferative activity against human HT-29 cells assessed as cell growth inhibition at 10 uM incubated for 48 hrs by sulforhodamine B assay relative to control; type: functional; summary of the method: as §1
[29] = system: NCI-H322M; assay: Antiproliferative activity against human NCI-H322M cells assessed as cell growth inhibition at 10 uM incubated for 48 hrs by sulforhodamine B assay relative to control; type: functional; summary of the method: as §1
[30] = system: ACHN; assay: Antiproliferative activity against human ACHN cells assessed as cell growth inhibition at 10 uM incubated for 48 hrs by sulforhodamine B assay relative to control; type: functional; summary of the method: as §3
[31] = system: RPMI-8226; assay: Antiproliferative activity against human RPMI-8226 cells assessed as cell growth inhibition at 10 uM incubated for 48 hrs by sulforhodamine B assay relative to control; type: functional; summary of the method: as §1
[32] = system: PC-3; assay: Antiproliferative activity against human PC-3 cells assessed as cell growth inhibition at 10 uM incubated for 48 hrs by sulforhodamine B assay relative to control; type: functional; summary of the method: as §1
[33] = system: NCI-H226; assay: Antiproliferative activity against human NCI-H226 cells assessed as cell growth inhibition at 10 uM incubated for 48 hrs by sulforhodamine B assay relative to control; type: functional; summary of the method: as §1

logD at 1.417 h [1]: 1.87
Structure (SMILES): Cc1cccc(-c2cn3ccnc3c(-c3ccc4ncn(C5CCCCC5)c4c3)n2)c1

logD at 1.417 h [1]: 1.66
Structure (SMILES): CCc1ccc(-c2cn3ccnc3c(-c3ccc4ncn(C5CCCCC5)c4c3)n2)cc1

logD at 1.417 h [1]: 1.72
Structure (SMILES): FC(F)(F)c1cccc(-c2cn3ccnc3c(-c3ccc4ncn(C5CCCCC5)c4c3)n2)c1
inhibition at 10 µM [2]: 8.3%
inhibition at 10 µM [3]: 10.7%
inhibition at 10 µM [4]: 32.9%
inhibition at 10 µM [5]: 5.93%
inhibition at 10 µM [6]: 8.38%
inhibition at 10 µM [7]: 27.3%
inhibition at 10 µM [8]: 3.3%
inhibition at 10 µM [9]: 4.38%
inhibition at 10 µM [10]: 4.32%
inhibition at 10 µM [11]: 15.6%
inhibition at 10 µM [12]: 17.6%
inhibition at 10 µM [13]: 4.58%
inhibition at 10 µM [14]: 22.5%
inhibition at 10 µM [15]: 4.79%
inhibition at 10 µM [16]: 21.8%
inhibition at 10 µM [17]: 4.33%
inhibition at 10 µM [18]: 10.1%
inhibition at 10 µM [19]: 52.1%
inhibition at 10 µM [20]: 0.36%
inhibition at 10 µM [21]: 19.9%
inhibition at 10 µM [22]: 1.06%
inhibition at 10 µM [23]: 1.25%
inhibition at 10 µM [24]: 3.45%
inhibition at 10 µM [25]: 21.5%
inhibition at 10 µM [26]: 2.24%
inhibition at 10 µM [27]: 5.15%
inhibition at 10 µM [28]: 6.41%
inhibition at 10 µM [29]: 5.83%
inhibition at 10 µM [30]: 0.3%
inhibition at 10 µM [31]: 32.1%
inhibition at 10 µM [32]: 36.5%
inhibition at 10 µM [33]: 1.55%
